Screening data deposited in PubChem BioAssay by several laboratories.
FID counter: displaces DNA intercalator in HCV helicase counter-screen | DNA fluorescent intercalator displacement, fluorescence | inhibition, % at 7.9 µM | actives 0.17% (n = 290,000) | AID 1845; in the data active means inhibition above about 37%;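 further: 0% = vehicle and 100% = reference compound; higher means more ethidium bromide displaced from hairpin DNA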
NALP1 yeast inh: blocks the NALP1 inflammasome reconstituted in yeast; actives 0.61% (n = 280,000); S. cerevisiae NALP1/ASC/caspase-1 growth, X-gal OD620, 72 h; inhibition, % at 10 µM; in the data active means inhibition mostly above about 24%, no sharp cut-off; inactive means mostly below about 32%
Mot1-301 SUMO: blocks SUMOylation pathway, rescuing yeast Mot1-301 growth; actives 1% (n = 320,000); S. cerevisiae Mot1-301 growth rescue, ATP luminescence, 38.5C; percent above DMSO median, 100 means doubled; growth rescue, % at 18.8 µM;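 active means every valid replicate shows activation above 250% relative to neutral control wells; inactive means the rest, any valid replicate at or below 250%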;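 further: OY570 slx delta 5 strain wells were the positive control but not used for scaling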
IMP-1 inh: inhibitors of Pseudomonas aeruginosa IMP-1 metallo-beta-lactamase. purified IMP-1, nitrocefin hydrolysis, epi-absorbance fluorescence. inhibition, % at 5.6 µM. actives 0.45% (n = 290,000);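 active means inhibition above the mean plus 3 SD of all compounds in the same screening run, cut at about 4.5% in these data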;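 further: 0% = IMP-1 with DMSO and 100% = DMSO wells lacking enzyme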
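system = purified recombinant IMP-1 beta-lactamase | amount = 0.2 nM IMP-1, as dispensed | medium = HEPES buffer pH 7.1 with ZnSO4 and Brij 35 | times = 25 °C, 15 min preincubation, 25 min reaction | detection = plate fluorescence quenching by hydrolysis product, ex 480/em 530 nm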
SUMO HTRF inh: blocks human SUMOylation mediated by UBC9; inhibition, % at 35 µM; actives 0.36% (n = 290,000); AID 2006; HTRF SUMOylation assay, SAE1/SAE2 + UBC9, in vitro; P63279; in the data active means inhibition above about 50%, passing the limit was not always enough
Target sequence (P63279 whole entry, looked up): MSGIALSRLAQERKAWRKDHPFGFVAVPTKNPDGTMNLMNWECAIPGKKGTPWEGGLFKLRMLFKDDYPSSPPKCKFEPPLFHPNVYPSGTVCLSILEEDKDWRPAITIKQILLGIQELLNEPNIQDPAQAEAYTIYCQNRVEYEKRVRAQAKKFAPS
VIM-2 inhibitor: inhibitors of Pseudomonas aeruginosa VIM-2 metallo-beta-lactamase | AID 1527 | inhibition, % at 5.6 µM | purified VIM-2, nitrocefin hydrolysis, epi-absorbance fluorescence | actives 0.89% (n = 290,000);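 active means inhibition above the mean of all tested compounds plus 3 SD, cutoff set per screening run, cut at about 7.5% in these data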;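 further: red hydrolysis product quenches plate fluorescence so inhibitors raise well fluorescence; 0% = enzyme with DMSO and 100% = DMSO without enzyme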
Active calls of the source: *. An excerpt weighted towards active compounds, which were near 2.9% of everything screened.

`CC(CNC(=O)Cn1ccc(N)nc1=O)c1ccccc1` (centres undefined) gave Mot1-301 SUMO 16.6.
For Cc1cccn2c(=O)c3cc(C(=O)NC4CCCC4)c(=N)n(CCCN4CCOCC4)c3nc12 the results were FID counter 41.4*, NALP1 yeast inh 15.0, Mot1-301 SUMO -7.4, IMP-1 inh -3.2, SUMO HTRF inh 14.3 and VIM-2 inhibitor 3.1.
For O=C1CCC(/C=C/c2ccccc2)=NN1Cc1ccccc1Cl the results were FID counter -19.9, NALP1 yeast inh 3.5, Mot1-301 SUMO 32.9, IMP-1 inh 0.6, SUMO HTRF inh -14.3 and VIM-2 inhibitor -2.2.
For Cc1cc(C)cc(Oc2nc(C(F)(F)F)nc3ccccc23)c1 the results were FID counter 3.7, NALP1 yeast inh 23.9, Mot1-301 SUMO 10.3, IMP-1 inh -5.1, SUMO HTRF inh -3.2 and VIM-2 inhibitor -2.9.
`COc1cc(CN2CCCCC2C(=O)Nc2ccc(Oc3ccccc3)nc2)ccc1O` (centres undefined) gave FID counter 15.9, NALP1 yeast inh 8.5, Mot1-301 SUMO -4.1, IMP-1 inh -2.8, SUMO HTRF inh -5.8 and VIM-2 inhibitor -1.3.
Screening Cc1ccn2c(CNCCn3nc(C)cc3C)c(C(=O)N3CCCCCC3)nc2c1 returned FID counter -3.1, NALP1 yeast inh 2.5, Mot1-301 SUMO 533.9*, IMP-1 inh -3.5, SUMO HTRF inh -13.2 and VIM-2 inhibitor -2.9.
Cn1c(=O)c2sccc2n2c(CCCC(=O)NC3CCN(Cc4ccccc4)CC3)nnc12 was read as FID counter -3.7, NALP1 yeast inh 12.1, Mot1-301 SUMO 41.0, IMP-1 inh 0.0, SUMO HTRF inh 14.5 and VIM-2 inhibitor 10.5*.
Cc1c(Br)c(C(=O)N2CCc3ccccc32)nn1C was read as FID counter -8.6, NALP1 yeast inh 18.6, Mot1-301 SUMO -3.6, IMP-1 inh 10.2*, SUMO HTRF inh 7.7 and VIM-2 inhibitor -4.8.
Screening Cc1c(C)n(CCN(C)C)c2ccc(C(=O)OCCN(C)C)cc12 returned FID counter 62.4*, NALP1 yeast inh 18.4, Mot1-301 SUMO -0.3, IMP-1 inh -2.5, SUMO HTRF inh 15.4 and VIM-2 inhibitor 1.1.
For Cc1cccc(-n2c(-c3ccco3)n[nH]c2=S)c1 the results were FID counter -8.7, NALP1 yeast inh 5.8, Mot1-301 SUMO -8.4, IMP-1 inh -1.1, SUMO HTRF inh -3.2 and VIM-2 inhibitor 18.8*.
`COc1ccc(-c2nc3ccc([N+](=O)[O-])cc3[nH]2)cc1` gave FID counter 12.1, NALP1 yeast inh 38.9, Mot1-301 SUMO 24.5, IMP-1 inh -2.0, SUMO HTRF inh 54.8* and VIM-2 inhibitor -3.1.
`CCn1c(CSCc2ccc(C)cc2)nnc1SCC(=O)NCc1ccccc1` gave FID counter -40.4, NALP1 yeast inh 5.9, Mot1-301 SUMO -23.2, IMP-1 inh -0.7, SUMO HTRF inh 7.3 and VIM-2 inhibitor -1.3.
For Cc1ccc(C)c(-n2c(-c3ccc4c(c3)OCO4)n[nH]c2=S)c1 the results were FID counter -13.6, NALP1 yeast inh -15.6, Mot1-301 SUMO 96.8, IMP-1 inh -2.9, SUMO HTRF inh -6.9 and VIM-2 inhibitor -1.6.
`CCOC(=O)c1[nH]c2ccc(OC)cc2c1NC(=O)c1ccccc1C(=O)O` gave FID counter 2.2, NALP1 yeast inh 4.1, Mot1-301 SUMO 3.8, IMP-1 inh -1.9, SUMO HTRF inh -20.9 and VIM-2 inhibitor -1.3.
S=C(NCCCN1CCOCC1)Nc1cccc(-c2nnc3n2CCCCC3)c1 was read as FID counter -2.9, NALP1 yeast inh 0.5, Mot1-301 SUMO 147.3, IMP-1 inh -4.7, SUMO HTRF inh 14.5 and VIM-2 inhibitor -0.4.
For CCOC(=O)N1CCN(C(=O)c2cccn3c(=O)c4cc(Cl)ccc4nc23)CC1 the results were FID counter -5.7, NALP1 yeast inh 9.7, Mot1-301 SUMO 72.3, IMP-1 inh -3.0, SUMO HTRF inh 57.7* and VIM-2 inhibitor 0.8.
COc1ccc(NC(=O)c2ccccc2F)cc1Cl was read as FID counter -1.8, NALP1 yeast inh 10.9, Mot1-301 SUMO -2.0, IMP-1 inh -3.5, SUMO HTRF inh -10.5 and VIM-2 inhibitor -4.7.
`CC/C(=N\NS(C)(=O)=O)c1ccccc1` gave FID counter -0.9, NALP1 yeast inh 43.8*, Mot1-301 SUMO 3.6, IMP-1 inh -2.8, SUMO HTRF inh -3.7 and VIM-2 inhibitor -5.9.
O=C(O)C1C2C=CC(C2)C1C(=O)NCCCN1CCCC1=O (centres undefined) was read as FID counter -5.2, NALP1 yeast inh 6.5, Mot1-301 SUMO 4.1, IMP-1 inh 11.8*, SUMO HTRF inh 0.1 and VIM-2 inhibitor 0.9.
COc1ccccc1CN(C)S(=O)(=O)c1cccs1 was read as FID counter -10.2, NALP1 yeast inh 16.1, Mot1-301 SUMO -20.8, IMP-1 inh -1.5, SUMO HTRF inh 7.5 and VIM-2 inhibitor -0.4.
`COc1cccc(-n2c(SCc3cc(=O)oc4cc(O)c(O)cc34)nc3ccccc3c2=O)c1` gave FID counter 20.1, NALP1 yeast inh 24.2, Mot1-301 SUMO -13.0, IMP-1 inh -2.0, SUMO HTRF inh 78.9* and VIM-2 inhibitor 6.5.
`Cc1[nH]c(C)c(S(=O)(=O)NCCc2ccccc2)c1C(=O)N1CCCC1` gave FID counter -5.1, NALP1 yeast inh 22.8, Mot1-301 SUMO 19.1, IMP-1 inh 0.9, SUMO HTRF inh 9.8 and VIM-2 inhibitor 0.0.
Screening CCc1cc(=O)[nH]c(SCCC(F)=C(F)F)n1 returned FID counter -3.6, NALP1 yeast inh -3.0, Mot1-301 SUMO -3.1, IMP-1 inh -3.0, SUMO HTRF inh 7.5 and VIM-2 inhibitor -1.8.
`CCOC(=O)c1[nH]c2ccccc2c1NC(=O)c1ccc2c(c1)OCO2` gave FID counter -5.0, NALP1 yeast inh 40.4*, Mot1-301 SUMO -10.3, IMP-1 inh -4.1, SUMO HTRF inh 12.1 and VIM-2 inhibitor -1.8.
`O=C(N1CCN(c2ccccc2)CC1)C12CC3CC(CC(C3)C1)C2` gave FID counter -7.7, NALP1 yeast inh 22.3, Mot1-301 SUMO 16.1, IMP-1 inh 0.3, SUMO HTRF inh 20.1 and VIM-2 inhibitor -1.0.
Screening CCCc1nc(SCC(=O)N2c3ccccc3CC2C)c2c(C)c(C)sc2n1 (centres undefined) returned FID counter -1.0, NALP1 yeast inh 2.7, Mot1-301 SUMO -14.9, IMP-1 inh -0.6, SUMO HTRF inh -12.4 and VIM-2 inhibitor -0.1.
O=C(O)c1cccc(CSc2n[nH]c(-c3ccc(Cl)cc3Cl)n2)c1 was read as FID counter -30.6, NALP1 yeast inh 53.1*, Mot1-301 SUMO -6.5, IMP-1 inh -4.6, SUMO HTRF inh 30.8 and VIM-2 inhibitor -1.7.
Cc1sc(NC(=O)CSc2nc(N)cc(N)n2)c(C#N)c1C was read as FID counter -4.6, Mot1-301 SUMO 318.6*, IMP-1 inh -1.5, SUMO HTRF inh -18.9 and VIM-2 inhibitor 0.5.
`CCOC(=O)c1ccc2c(c1)C1C=CCC1C(C(=O)O)N2` (centres undefined) gave FID counter -11.5, NALP1 yeast inh 18.6, Mot1-301 SUMO -16.1, IMP-1 inh -2.5, SUMO HTRF inh 59.6* and VIM-2 inhibitor 0.5.
